Arrestin-AP2 inh: inhibitors of beta-arrestin/AP2 binding, primary screen, biochemical, GPCR trafficking, flow cytometry | beta-arrestin 1 C-terminal peptide binding to AP2 beta2-adaptin appendage (human) | FITC-arrestin peptide / GST-AP2 beads; AP2 beta2 appendage carries R879A mutation | inhibition, % at 10 µM | 340,000 compounds, 0.31% hits | AID 504490, 2011;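 active means inhibition above a set limit, near 3 SD of compounds lacking own fluorescence, cut at about 54% in these data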;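 further: plate controls were DMSO wells for no effect and 5 µM unlabelled arrestin peptide for full effect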
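Test system: GST-tagged AP2 beta2-adaptin appendage (R879A) on 4 µm glutathione beads; also added: fluorescein-tagged arrestin peptide at 50 nM final; timing: 12 min plus 1 h, RT; signal: flow cytometry, FL1 (488/535 nm); read-out: percent drop in bead-associated FITC signal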
Beta2AR agonist: beta2AR agonists driving receptor internalization, primary screen, cell-based, FAP fluorogen, flow cytometry; Beta-2 adrenergic receptor (Homo sapiens), P07550; Am2.2-beta2AR cells; response, % (test concentration not listed); 340,000 compounds, 0.43% hits; AID 504454, 2011;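 active means response above a set limit, near 3 SD of response in nonfluorescent compounds, cut at about 42% in these data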
UHRF1 binding: UHRF1 methylated DNA binding inhibitors, primary screen, counter-screen for MBD2 inhibitor project, biochemical, TR-FRET, human UHRF1, single concentration | inhibition, % at 4.4 µM | UHRF1 binding to methylated oligo | 370,000 compounds, 0.75% hits | AID 687016, 2013 | E3 ubiquitin-protein ligase UHRF1 (Homo sapiens), Q96T88; in the data active means inhibition above about 21%;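 further: UHRF1 SRA domain binding a hemimethylated CpG hairpin DNA probe; 0% = median of test compound wells and 100% = reference inhibitor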
MBD2 DNA inh: inhibitors of MBD2 binding to methylated DNA, primary screen, biochemical, TR-FRET, DNA-binding domain, human; Methyl-CpG-binding domain protein 2 (Homo sapiens), Q9UBB5; MBD2 binding to methylated oligonucleotide; inhibition, % at 4.4 µM; 370,000 compounds, 0.31% hits; in the data active means inhibition above about 13%
ABHD5 PLIN5 PPI: ABHD5-PLIN5 interaction inhibitors, primary screen, cell lysate, split luciferase complementation, luminescence | Perilipin-5 (Homo sapiens) + 1-acylglycerol-3-phosphate O-acyltransferase ABHD5 (Homo … | Split G. princeps luciferase complementation, 4 h | inhibition, % at 4 µM | 360,000 compounds, 0.78% hits;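 active means inhibition above the mean inhibition across every tested compound plus 3 SD, cut at about 22% in these data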;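 further: 0% = DMSO only wells and the 100% control is not disclosed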
Rin1 Abl inh: inhibitors of Rin1-Abl protein binding, primary screen, biochemical, TR-FRET; 360,000 compounds, 0.4% hits; inhibition, % at 7.35 µM; Tyrosine-protein kinase ABL1 (Homo sapiens) + Ras and Rab interactor 1 (Homo sapiens), …; in the data active means inhibition above about 5%, passing the limit was not always enough
Arr AP2 CP1: inhibitors of arrestin peptide binding to AP2, confirmation, biochemical, cherry pick 1, flow cytometry beads; shares compounds with Arrestin-AP2 inh; GST-AP2 beads, FITC arrestin peptide binding; GST-fused beta2-adaptin appendage, R879A mutant; inhibition, % at 10 µM; 1,300 compounds, 2% hits;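 active means inhibition above a set limit, roughly 3 SD of non-fluorescent compound noise, cut at about 38% in these data; inactive means inhibition at or below that limit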;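 further: loss of bead fluorescence from 50 nM FITC arrestin peptide bound to appendage; 0% = negative control wells and 100% = excess unlabelled arrestin peptide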
GST GSH counter: GST-fluorescein capture on glutathione beads, confirmation, artefact control for arrestin-AP2 inhibitor project, biochemical, cherry pick 1, flow cytometry; shares compounds with Arrestin-AP2 inh; GST-fluorescein binding to GSH beads, fluorescence, counter-screen; inhibition, % at 10 µM; 1,300 compounds, 2% hits; AID 588338, 2011;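 active means inhibition above 50%, about 3 SD of the inhibition seen with non-fluorescent compounds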;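 further: fluorescein maleimide labelled GST captured on 4 micron glutathione beads; higher means more loss of bead fluorescence from quenching or blocked binding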
Numbers without * were called inactive; nt = not tested or not shown. In the library only some 2.5% were active in any assay of this set; here they are far more common.

SMILES	Arrestin-AP2 inh	Beta2AR agonist	UHRF1 binding	MBD2 DNA inh	ABHD5 PLIN5 PPI	Rin1 Abl inh	Arr AP2 CP1	GST GSH counter
COc1ccc(OCCC(=O)Nc2nccs2)cc1	54*	-6	3	3	7	8	-4	1
CN(C)S(=O)(=O)c1cccc(NC(=O)COc2ccc(S(=O)(=O)N3CCOCC3)cc2Cl)c1	-6	14	0	-6	1	2	nt	nt
CCc1ccc(NC(=O)C2CCN(S(=O)(=O)c3c(C)noc3/C=C/N(C)C)CC2)cc1	55*	0	-1	1	-2	-3	4	-8
O=C1CN(C(=O)/C=C/c2ccccc2)CCN1	57*	-1	-1	3	4	4	-12	-15
CCCCCC[C@H](CN(CCCC)S(C)(=O)=O)c1ccccc1	nt	nt	-3	-1	nt	nt	nt	nt
O=C(O)c1cccc(COc2ccccc2Cl)c1	-3	-2	0	-1	-6	2	nt	nt
COc1ccc(CCNC(=O)Cn2ncc3c2-c2cc(C)ccc2OC3)cc1	nt	nt	-2	2	nt	nt	nt	nt
COc1ccc(N/C=C\C(=O)c2ccc3ccccc3c2)cc1	-5	4	5	8	-9	0	nt	nt
Nc1c(C(=O)NCc2cccs2)nnn1CC(=O)Nc1cccc(Cl)c1	99*	-5	1	3	4	0	16	21
COc1ccc(-c2n[nH]c(=S)n2Cc2ccccc2)cc1	56*	4	0	3	2	0	-22	-7
O=C(CC(=O)c1ccccc1)Nc1ccc(Cl)cc1	8	-9	3	-2	7	0	3	7
COc1ccccc1CNC(=O)COC(=O)c1c(C)nn(-c2ccccc2)c1Cl	67*	4	-2	-2	-7	1	-13	-2
O=C(O[C@H]1CC[C@@]23CCCN2C(=O)CCC[C@H]3C1)N1CCOCC1	nt	nt	4	-1	nt	nt	nt	nt
CC(=O)Nc1c(C)nn(-c2ccc([N+](=O)[O-])cc2)c1C	54*	10	-1	-4	-10	0	-3	-10
COc1ccc(F)cc1CN1CCN(C(=O)CCC(=O)Nc2nnc(CC(C)C)s2)CC1	54*	-5	-2	3	13	4	8	-5
CCCC(c1nnnn1CC1CCCO1)N1CCN(c2cc(Cl)ccc2C)CC1 (centres undefined)	-10	-10	20	3	-10	0	nt	nt
O=C1CCCC(O)=C1Sc1ccccc1C(=O)O	74*	7	15	6	-7	7	11	7
O=C(c1ccccc1F)N(NC(=O)C(O)(c1ccccc1)c1ccccc1)c1ccccc1	87*	5	5	9	6	1	-7	2
Cc1cc2cc(CN(CCCN3CCOCC3)C(=O)NC3CCCCC3)c(=O)[nH]c2cc1C	-1	-13	1	-4	1	-2	-4	-2
CCOC(=O)C1CCN(C(=O)C(C)(C)NC(=O)Nc2ccc3c(c2)CCC3)CC1	nt	nt	3	4	nt	nt	nt	nt
COC(=O)[C@H]1C[C@@]2(N3CCCCC3)c3ccccc3N[C@H]2N1S(=O)(=O)c1ccc(C)cc1	nt	nt	0	3	nt	nt	nt	nt

Screens as filed in PubChem BioAssay.
